Where a chain is given by its changes, count along the chain named. Calls of active or inactive are those of the source. The calls are words filed in the database; no cut-off is given here.
How the values were obtained:
Assay type in all cases: cell-based
[1] = target: Muscarinic acetylcholine receptor M2 (Homo sapiens, UniProt P08172, Y177Q); test: (§1) Displacement of [3H]-NMS from human muscarinic M2 Y177Q mutant expressed in Flp-In-CHO cells by liquid scintillation counting
How it was run: (§2)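 Separated by rapid filtration, counted by liquid scintillation. Means ± SEM of 3−4 independent experiments in triplicate; unpaired two-tailed t test versus wild type.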

[2] = target: T1, Muscarinic acetylcholine receptor M2 (Homo sapiens, UniProt P08172); test: (§3) Displacement of [3H]-NMS from wild-type human muscarinic M2 receptor expressed in Flp-In-CHO cells by liquid scintillation counting; how it was run: as §2
T1 sequence (P08172 whole entry): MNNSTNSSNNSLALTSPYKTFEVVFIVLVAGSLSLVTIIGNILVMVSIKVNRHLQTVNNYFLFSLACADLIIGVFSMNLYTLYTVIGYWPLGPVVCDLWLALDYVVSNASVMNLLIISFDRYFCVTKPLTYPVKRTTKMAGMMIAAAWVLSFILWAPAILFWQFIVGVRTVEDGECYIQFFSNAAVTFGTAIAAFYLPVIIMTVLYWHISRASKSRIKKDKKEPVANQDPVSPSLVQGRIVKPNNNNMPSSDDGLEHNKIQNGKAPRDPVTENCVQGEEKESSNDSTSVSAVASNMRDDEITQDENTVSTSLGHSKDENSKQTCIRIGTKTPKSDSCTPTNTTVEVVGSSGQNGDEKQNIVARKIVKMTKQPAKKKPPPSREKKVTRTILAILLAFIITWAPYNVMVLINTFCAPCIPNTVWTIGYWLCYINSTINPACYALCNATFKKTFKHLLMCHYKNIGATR

[3] = target: T2, Muscarinic acetylcholine receptor M5 (Homo sapiens, UniProt P08912); test: (§4) Displacement of [3H]-NMS from wild-type human muscarinic M5 receptor expressed in CHO-K1 cells by liquid scintillation counting; how it was run: as §2
T2 sequence (P08912 whole entry): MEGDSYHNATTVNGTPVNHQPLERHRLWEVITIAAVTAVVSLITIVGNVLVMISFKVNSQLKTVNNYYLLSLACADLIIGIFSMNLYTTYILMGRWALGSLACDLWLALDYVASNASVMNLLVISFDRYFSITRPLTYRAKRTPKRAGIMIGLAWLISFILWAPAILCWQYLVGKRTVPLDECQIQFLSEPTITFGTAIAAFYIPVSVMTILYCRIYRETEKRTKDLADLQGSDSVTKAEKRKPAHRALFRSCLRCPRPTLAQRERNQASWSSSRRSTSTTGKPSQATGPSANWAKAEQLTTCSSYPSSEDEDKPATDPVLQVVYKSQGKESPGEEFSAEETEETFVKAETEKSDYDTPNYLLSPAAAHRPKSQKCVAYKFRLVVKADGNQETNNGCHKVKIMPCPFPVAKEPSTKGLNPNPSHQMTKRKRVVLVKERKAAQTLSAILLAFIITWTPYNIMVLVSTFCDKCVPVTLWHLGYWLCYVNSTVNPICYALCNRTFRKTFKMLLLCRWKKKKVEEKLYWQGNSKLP

[4] = target: Muscarinic acetylcholine receptor M2 (Homo sapiens, UniProt P08172, Y104A); test: (§5) Displacement of [3H]-NMS from human muscarinic M2 Y104A mutant expressed in Flp-In-CHO cells by liquid scintillation counting
How it was run: (§6)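 Bound separated either by rapid filtration or, in some cases, by centrifugation at 21000g, 15 °C, 20 min. Pellet washed once, resuspended, counted by liquid scintillation. Triplicate determinations.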

[5] = target: Muscarinic acetylcholine receptor M2 (Homo sapiens, UniProt P08172, T423H/Y177Q); test: (§7) Displacement of [3H]-NMS from human muscarinic M2 Y177Q/T423H mutant expressed in Flp-In-CHO cells by liquid scintillation counting; how it was run: as §2
[6] = target: Muscarinic acetylcholine receptor M2 (Homo sapiens, UniProt P08172, W422A); test: Displacement of [3H]-NMS from human muscarinic M2 W422A mutant expressed in Flp-In-CHO cells by liquid scintillation counting; how it was run: as §2
[7] = target: T3, Muscarinic acetylcholine receptor M2 (Homo sapiens) (UniProt P08172); test: Antagonist activity at wild-type human muscarinic M2 receptor expressed in Flp-In-CHO cells assessed as inhibition of acetylcholine-induced effect at 100 uM in absence of atropine by time-course assay
T3 sequence (whole entry): T1 sequence (P08172 whole entry)

[8] = target: T3, Muscarinic acetylcholine receptor M2 (Homo sapiens); test: Antagonist activity at wild-type human muscarinic M2 receptor expressed in Flp-In-CHO cells assessed as inhibition of acetylcholine-induced effect at 0.1 to 100 uM by time-course assay
How it was run: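 DMR (label-free optical) in Flp-In-CHO cells stably expressing hM2, seeded 12500 cells/well, grown 20 h at 37 °C. Washed, rested 2 h at 28 °C in HBSS + 20 mM HEPES pH 7.0. Acetylcholine at maximally effective concentration, then antagonist; responses monitored 1 h. Representative experiment, n = 4, repeated at least twice on separate days.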

[9] = target: T3, Muscarinic acetylcholine receptor M2 (Homo sapiens); test: Antagonist activity at wild-type human muscarinic M2 receptor expressed in Flp-In-CHO cells assessed as inhibition of acetylcholine-induced effect at 0.01 to 100 uM by time-course assay
How it was run: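 Label-free dynamic mass redistribution (Epic reader) in Flp-In-CHO cells stably expressing hM2, seeded at 12500 cells/well and grown 20 h at 37 °C to confluence. Cells washed and rested 2 h at 28 °C in HBSS with 20 mM HEPES, pH 7.0. DMR signal induced by a maximally effective acetylcholine concentration, antagonist then added and response followed over time. Representative experiment, n = 4, repeated at least twice on separate days.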

[10] = target: T3, Muscarinic acetylcholine receptor M2 (Homo sapiens); test: as §3; how it was run: as §2
[11] = target: T4, Muscarinic acetylcholine receptor M5 (Homo sapiens) (UniProt P08912); test: as §4; how it was run: as §2
T4 sequence (whole entry): T2 sequence (P08912 whole entry)

[12] = test system: T5, Muscarinic acetylcholine receptor M2 (Homo sapiens), P08172 [Y104A]; test: as §5; how it was run: as §6
T5 sequence (whole entry): T1 sequence (P08172 whole entry) with Y104A

[13] = test system: T6, Muscarinic acetylcholine receptor M2 (Homo sapiens), P08172 [Y177Q,T423H]; test: as §7; how it was run: as §2
T6 sequence (whole entry): T1 sequence (P08172 whole entry) with Y177Q, T423H

[14] = test system: T7, Muscarinic acetylcholine receptor M2 (Homo sapiens), P08172 [Y177Q]; test: as §1; how it was run: as §2
T7 sequence (whole entry): T1 sequence (P08172 whole entry) with Y177Q

Sequence of Muscarinic acetylcholine receptor M2 (Homo sapiens, UniProt P08172, Y177Q) (P08172 whole entry Y177Q): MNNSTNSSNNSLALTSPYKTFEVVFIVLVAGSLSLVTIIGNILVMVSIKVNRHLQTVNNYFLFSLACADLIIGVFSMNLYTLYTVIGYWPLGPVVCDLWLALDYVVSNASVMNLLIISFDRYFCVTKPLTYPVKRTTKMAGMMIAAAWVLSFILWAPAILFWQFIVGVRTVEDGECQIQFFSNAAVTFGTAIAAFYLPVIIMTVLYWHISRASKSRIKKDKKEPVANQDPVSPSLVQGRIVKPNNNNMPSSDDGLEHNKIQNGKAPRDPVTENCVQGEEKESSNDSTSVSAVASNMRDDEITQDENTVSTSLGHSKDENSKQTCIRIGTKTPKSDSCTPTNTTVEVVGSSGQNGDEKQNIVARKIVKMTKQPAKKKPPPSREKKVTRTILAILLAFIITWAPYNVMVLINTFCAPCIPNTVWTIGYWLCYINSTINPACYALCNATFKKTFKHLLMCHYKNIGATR
Sequence of Muscarinic acetylcholine receptor M2 (Homo sapiens, UniProt P08172, W422A) (P08172 whole entry W422A): as the sequence (P08172 whole entry Y177Q) above, with Q177Y, W422A counted along it
Sequence of Muscarinic acetylcholine receptor M2 (Homo sapiens, UniProt P08172, T423H/Y177Q) (P08172 whole entry Y177Q/T423H): as the sequence (P08172 whole entry Y177Q) above, with T423H counted along it
Sequence of Muscarinic acetylcholine receptor M2 (Homo sapiens, UniProt P08172, Y104A) (P08172 whole entry Y104A): as the sequence (P08172 whole entry Y177Q) above, with Y104A, Q177Y counted along it

Row | Compound | Ki [1] [nM] | Ki [2] [nM] | Ki [3] [nM] | Ki [4] [nM] | Ki [5] [nM] | Ki [6] [nM] | other results
1 | CC(C)(CN1C(=O)c2cccc3cccc(c23)C1=O)C[N+](C)(C)CCCCCC[N+]1(C)[C@@H]2C[C@H](OC(=O)[C@H](CO)c3ccccc3)C[C@H]1[C@@H]1O[C@@H]12 (stereo not given in full) | 8.91 | 6.17 | 5.5 | 132 | 3.31 | 6.46 | 
2 | CC(C)(CN1C(=O)c2cccc3cccc(c23)C1=O)C[N+](C)(C)CCCCCC[N+]1(C)[C@@H]2CC[C@@H]1CC(OC(=O)C(CO)c1ccccc1)C2 (relative stereo) | 8.51 | 2.82 | 19.5 | 61.7 | 2.82 | 21.4 | inhibition [7]: inactive; inhibition [8]: Active
3 | CN1[C@@H]2CC[C@H]1CC(OC(=O)[C@H](CO)c1ccccc1)C2 (stereo not given in full) |  |  |  |  |  |  | inhibition [9]: Active
4 | C[N+](C)(C)CC#CCOC1=NOCC1 | 8.71 | 2.51 | 120 | 257 | 2.19 | 10 | 
5 | C[N+]1(C)[C@@H]2CC[C@@H]1CC(OC(=O)C(CO)c1ccccc1)C2 (stereo not given in full) |  | 1.82 |  | 11 |  |  | 
6 | C[N+](C)(CCCCCC[N+](C)(C)CCCN1C(=O)c2ccccc2C1=O)CCCN1C(=O)c2ccccc2C1=O |  |  |  |  |  |  | pKA [10]: 6.55; pKA [11]: 4.37; pKA [12]: 6.59; pKA [13]: 5.47
7 | C[N+](C)(C)CCCCCC[N+]1(C)[C@@H]2C[C@H](OC(=O)[C@H](CO)c3ccccc3)C[C@H]1[C@@H]1O[C@@H]12 (stereo not given in full) |  | 47.9 | 20.9 | 309 |  | 40.7 | 
8 | C[N+](C)(CCCCCC[N+]1(C)[C@@H]2C[C@H](OC(=O)[C@H](CO)c3ccccc3)C[C@H]1[C@@H]1O[C@@H]12)CCCN1C(=O)c2ccccc2C1=O (stereo not given in full) | 7.08 | 8.13 | 17 | 50.1 | 7.08 | 6.92 | 
9 | C[N+](C)(C)CCCCCC[N+]1(C)[C@@H]2CC[C@@H]1CC(OC(=O)C(CO)c1ccccc1)C2 (relative stereo) | 18.6 | 16.2 | 87.1 | 151 | 18.2 | 55 | 
10 | C[N+](C)(CC#CCOC1=NOCC1)CCCCCC[N+](C)(C)CCCN1C(=O)c2ccccc2C1=O | 275 | 91.2 | 30200 | 204 | 200 | 75.9 | 
11 | CC(C)(CN1C(=O)c2cccc3cccc(c23)C1=O)C[N+](C)(C)CCCCCC[N+](C)(C)CC#CCOC1=NOCC1 |  | 11.5 |  | 14.5 | 26.9 | 19.5 | 
12 | C[N+](C)(C)CCCCCC[N+](C)(C)CC#CCOC1=NOCC1 | 91.2 |  | 3980 | 1290 | 64.6 | 275 | 
13 | CC(C)(CN1C(=O)c2cccc3cccc(c23)C1=O)C[N+](C)(C)CCCCCC[N+](C)(C)CCCN1C(=O)c2ccccc2C1=O |  |  |  |  |  |  | pKA [14]: 6.23; inhibition [9]: Active; pKA [10]: 7.7; pKA [11]: 5.05; pKA [12]: 7.64; pKA [13]: 5.82
14 | CN(C)CC#CCOC1=NOCC1 |  | 100 |  |  |  |  | 

— ChEMBL document CHEMBL3352008, “Dualsteric muscarinic antagonists--orthosteric binding pose controls allosteric subtype selectivity” (J Med Chem, 2014)
